Data from ChEMBL document CHEMBL4152210, “Design, synthesis, anti-lung cancer activity, and chemosensitization of tumor-selective MCACs based on ROS-mediated JNK pathway activation and NF-κB pathway inhibition” (Eur J Med Chem, 2018).
Active and inactive are the calls of the source. The rule behind the calls is not given here.

Experiments:
L02 = assay: Cytotoxicity against human HL7702 cells assessed as reduction in cell viability after 72 hrs by MTT assay; assay type: cell-based; conditions: L02, 72 h
How it was run: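 Cells in RPMI 1640 with 10% heat-inactivated FBS and penicillin/streptomycin at 37 °C, 5% CO2. Seeded at 4000 per well, adhered overnight, then exposed to graded compound concentrations in triplicate wells for 72 h. MTT (5 mg/mL stock) added for 4 h, dissolved in DMSO, A490 read. IC50 is the concentration reducing viability by 50% versus untreated control.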

[1] = Selectivity index, ratio of IC50 for human HL7702 cells to IC50 for human NCI-H1975 cells; assay type: toxicity
How it was run: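 Selectivity index taken as the logarithm of the ratio of the HL7702 IC50 to the cancer-line IC50. […] Not calculated when an IC50 was lacking.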

A549 [2] = assay: Cell cycle arrest in human A549 cells assessed as increase in accumulation at G2/M phase after 10 hrs by propidium iodide staining based flow cytometric analysis; assay type: functional
How it was run: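 A549 (6 × 10^5 per 60 mm dish, overnight) treated at 1, 5 or 10 µM for 10 h, with BMS345541 (20 µM) as positive control. Trypsinized, fixed in ice-cold 70% ethanol at −20 °C for 30 min, treated with RNase A, stained with 50 µg/mL PI, analysed by flow cytometry.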

A549 [3] = assay: Induction of apoptosis in human A549 cells after 24 hrs by Annexin V-FITC/propidium iodide staining based flow cytometric analysis; assay type: functional, cell-based
How it was run: (§1)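 A549 treated 24 h at 1, 5 or 10 µM, with BMS345541 20 µM as control. Inhibitor arms pretreated 1 h with NAC (5 mM) or SP600125 (10 µM) before 10 µM. Cells harvested with EDTA-free trypsin, stained with FITC Annexin V and PI for 15 min at room temperature in the dark, analysed by flow cytometry.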

[4] = molecular target: T1, NF-kappa-B inhibitor alpha (Homo sapiens) (UniProt P25963); assay: Inhibition of TNF-alpha induced IkappaBalpha degradation in human A549 cells at 10 uM pretreated with 5 mM NAC for 1 hr followed by compound addition and measured after 1 hr by Western blot analysis; assay type: cell-based
T1 sequence (whole entry): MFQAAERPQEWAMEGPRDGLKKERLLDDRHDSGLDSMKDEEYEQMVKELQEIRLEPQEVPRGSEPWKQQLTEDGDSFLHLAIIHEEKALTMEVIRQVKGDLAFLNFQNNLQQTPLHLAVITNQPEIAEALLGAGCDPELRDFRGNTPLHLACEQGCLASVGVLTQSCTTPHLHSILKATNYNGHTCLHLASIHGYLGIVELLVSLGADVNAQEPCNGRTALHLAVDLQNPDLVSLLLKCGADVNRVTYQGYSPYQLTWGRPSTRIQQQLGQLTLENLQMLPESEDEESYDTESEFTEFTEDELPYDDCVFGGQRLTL
How it was run: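 A549 preincubated 1 h at 1, 5 or 10 µM, or with BMS345541 (20 µM), then stimulated with TNFα (1 ng/mL) for 15 min. NAC arm: 5 mM NAC for 1 h, then 10 µM for 1 h. IκBα detected by western blot, GAPDH as loading control.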

[5] = molecular target: T2, Inhibitor of nuclear factor kappa-B kinase subunit beta (Homo sapiens) (UniProt O14920); assay: Inhibition of cisplatin-induced IKK-beta phosphorylation in human A549 cells at 1 to 10 uM preincubated for 1 hr followed by cisplatin addition and measured after 24 hrs by Western blot analysis; assay type: cell-based
T2 sequence (whole entry): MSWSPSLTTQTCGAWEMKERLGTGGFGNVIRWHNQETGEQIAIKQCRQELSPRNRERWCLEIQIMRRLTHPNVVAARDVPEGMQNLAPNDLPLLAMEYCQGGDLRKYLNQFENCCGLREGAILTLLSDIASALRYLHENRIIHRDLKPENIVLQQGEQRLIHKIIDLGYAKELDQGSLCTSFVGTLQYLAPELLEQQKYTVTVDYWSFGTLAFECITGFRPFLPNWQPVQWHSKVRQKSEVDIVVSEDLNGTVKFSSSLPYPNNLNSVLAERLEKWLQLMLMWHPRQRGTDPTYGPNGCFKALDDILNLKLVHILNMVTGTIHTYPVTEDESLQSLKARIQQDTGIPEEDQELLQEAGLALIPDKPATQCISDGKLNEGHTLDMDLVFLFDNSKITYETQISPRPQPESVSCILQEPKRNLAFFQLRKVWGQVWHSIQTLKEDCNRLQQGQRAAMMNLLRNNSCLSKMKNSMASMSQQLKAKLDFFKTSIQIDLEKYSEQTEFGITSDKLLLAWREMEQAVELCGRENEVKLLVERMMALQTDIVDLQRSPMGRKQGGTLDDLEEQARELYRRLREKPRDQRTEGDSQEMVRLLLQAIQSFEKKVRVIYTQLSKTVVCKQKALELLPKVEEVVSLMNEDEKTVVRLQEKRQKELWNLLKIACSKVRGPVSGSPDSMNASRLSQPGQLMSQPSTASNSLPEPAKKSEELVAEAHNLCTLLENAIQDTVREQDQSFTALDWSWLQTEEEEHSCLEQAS
How it was run: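 A549 pretreated 1 h at 1, 5 or 10 µM, or with BMS345541 (20 µM), then exposed to cisplatin (20/3 µM) for 24 h. p-IKKβ assessed by western blot.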

A549 [6] = assay: Chemosensitization activity in human A549 cells assessed as inhibition of clonogenic growth at 1 uM in presence of 0.25 uM cisplatin incubated for 2 days followed by replacement of growth media and measured after 8 days by crystal violet staining-based assay relative to control; assay type: functional
How it was run: (§2)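 A549 seeded at 1000 cells per well in 6-well plates, exposed to drug alone or combined with cisplatin or 5-Fu over a concentration series. Drug-containing medium replaced after 2 days. After a further 8 days, fixed with 1% methanol/1% formaldehyde and stained with 0.5% crystal violet. Percent inhibition at each concentration calculated relative to control.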

A549 [7] = assay: Chemosensitization activity in human A549 cells assessed as inhibition of clonogenic growth at 0.5 uM in presence of 0.74 uM cisplatin incubated for 2 days followed by replacement of growth media and measured after 8 days by crystal violet staining-based assay relative to control; assay type: functional; how it was run: as §2
A549 [8] = assay: Chemosensitization activity in human A549 cells assessed as inhibition of clonogenic growth at 0.25 uM in presence of 3 uM cisplatin incubated for 2 days followed by replacement of growth media and measured after 8 days by crystal violet staining-based assay relative to control; assay type: functional; how it was run: as §2
A549 [9] = assay: Chemosensitization activity in human A549 cells assessed as inhibition of clonogenic growth at 0.25 uM in presence of 9 uM cisplatin incubated for 2 days followed by replacement of growth media and measured after 8 days by crystal violet staining-based assay relative to control; assay type: functional; how it was run: as §2
A549 [10] = assay: Induction of apoptosis in human A549 cells at 10 uM preincubated with NAC for 1 hr followed by compound addition and measured after 24 hrs by Annexin V-FITC/propidium iodide staining based flow cytometric analysis; assay type: functional, cell-based; how it was run: as §1

With `COc1cc(/C=C2\CN(C)C/C(=C\c3cc(OC)c(OC)c(OC)c3)C2=O)cc(OC)c1OC` the IC50 (L02) was 26.4 µM, the “log(RatioIC50)” value [1] was 1.42 and the Activity (A549 [2]) was “Dose-dependent effect”. For the same compound, the Activity (A549 [3]) was “Dose-dependent effect”, the inhibition [4] was “inactive” and the inhibition [5] was “Active”. For the same compound, the “inhibition (INH)” value (A549 [6]) was 90%, the “inhibition (INH)” value (A549 [7]) was 82% and the “inhibition (INH)” value (A549 [8]) was 57%. The “inhibition (INH)” value (A549 [9]) was 99% and the Activity (A549 [10]) was “inactive”.
